Source: PubChem BioAssay
Hits are enriched below; roughly 2.2% of the tested compounds scored in any of these assays.
V-ATPase pH: regulators of yeast V-ATPase proton pumping, primary screen, pHLuorin cytosolic pH fluorescence. S. cerevisiae. response, % at 10 µM. 350,000 compounds, 0.37% hits. AID 504577, 2011; in the data active = response mostly above about 7.3%, no sharp cut-off; inactive = mostly below about 5.4%; note: actives read high
NR2E3 ag-1: NR2E3 agonists in two-hybrid cells, primary screen, cell-based, luminescence, CHO-S, Gal4-NCOR/VP16-NR2E3; luciferase; 360,000 compounds, 0.35% hits; AID 602229, 2012; inhibition of corepressor binding, % at 3.98 µM;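 active = inhibition above the mean of all tested compounds plus 3 SD, cut at about 70% in these data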;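 note: 0% = DMSO with NR2E3 transfected cells and 100% = cells lacking NR2E3 construct; higher means lower luciferase signal from less NR2E3 corepressor binding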
Target sequence (Q9Y5X4 whole entry, looked up, the tested form may be a part): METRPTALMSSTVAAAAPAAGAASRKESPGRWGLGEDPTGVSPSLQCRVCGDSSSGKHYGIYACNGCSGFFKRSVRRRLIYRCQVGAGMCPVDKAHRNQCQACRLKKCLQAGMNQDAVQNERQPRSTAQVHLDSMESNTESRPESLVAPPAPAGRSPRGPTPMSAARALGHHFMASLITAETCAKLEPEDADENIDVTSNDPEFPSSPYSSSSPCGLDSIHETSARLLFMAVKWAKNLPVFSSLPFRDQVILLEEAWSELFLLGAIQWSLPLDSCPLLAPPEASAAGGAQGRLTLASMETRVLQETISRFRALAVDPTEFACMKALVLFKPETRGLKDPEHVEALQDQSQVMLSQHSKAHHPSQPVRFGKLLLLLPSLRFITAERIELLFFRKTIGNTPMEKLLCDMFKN
GalR3 antag: GalR3 antagonists in HEK293 cells, primary screen, cell-based, fluorescence readout; HEK293 GalR3-CNG cAMP membrane potential fluorescence; galR3 body fused to GalR1 C-terminus; 360,000 compounds, 0.44% hits; AID 651719, 2012; Galanin receptor type 3 (Homo sapiens), O60755; inhibition, % at 3 µM;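 active = inhibition above the screen-wide average plus 3 SD, cut at about 13% in these data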;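 note: forskolin and galanin both at EC90 stimulate the cells; cAMP rise reported by CNG channel membrane potential dye signal; 0% = forskolin plus galanin with DMSO and 100% = forskolin alone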
NR2E3 ag-2: inhibitors of NR2E3-RetCOR corepressor binding, primary screen, NR2E3 agonist project, biochemical, TR-FRET, GST-NR2E3, biotin-RetCOR; 320,000 compounds, 0.12% hits; 1536-well; inhibition of corepressor binding, % at 4.78 µM;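 active = percent inhibition above the cutoff of mean plus 3 SD of all tested compounds, set per screening campaign, cut at about 20% in these data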;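 note: 0% = DMSO wells and 100% = biotin wells as full block of FRET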
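Material: NR2E3–RetCOR corepressor complex / Amount: 1.35 nM GST-NR2E3 / Medium: Tris pH 7.5 / Compound: single nominal compound dose of 4.8 µM / Incubation: 5 h at 4 °C / Technique: TR-FRET, Eu(K)-anti-GST donor, streptavidin-D2 acceptor, ex 340, em 617/671 nm / Read-out basis: percent loss of FRET ratio relative to control wells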
HIV Env fusion: inhibitors of HIV-1 Env-driven cell-cell fusion, primary screen, HeLa-JRFL effector, CEM21 target cells, luciferase; AID 651610, 2012; inhibition, % at 12.3 µM; 360,000 compounds, 1.1% hits;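 active = mean replicate inhibition score of at least 50 and every replicate individually at or above 50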;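 note: 0% = plate neutral controls and 100% = maraviroc near 300 nM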
FXN GAA850 act: FXN promoter activators, primary screen, cell-based, luciferase luminescence, HEK293 lucGAA850. HEK293 lucGAA850 FXN promoter luciferase reporter, 24 h; percent of 10 µM SAHA response. activation, % at 6 µM. 360,000 compounds, 0.56% hits;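 active = activation above the average of all compounds screened plus 3 SD, cutoff fixed separately per campaign, cut at about 7.5% in these data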;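 note: 0% = DMSO wells and 100% = 10 µM SAHA wells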
Numbers without * were called inactive; / = not tested or not shown; [ ] = remark or other dose.

SMILES | V-ATPase pH | NR2E3 ag-1 | GalR3 antag | NR2E3 ag-2 | HIV Env fusion | FXN GAA850 act
CCCCN1C(=O)C(=O)N(c2ccccc2)C1=S | 8.8* | -140 | -2 | 0 | -40 | 5
C/C(=N\OCc1cccc(C(=O)O)c1)c1ccc(Cl)cc1 | 2 | -221 | -4 | -3 | 62* | 4
N#Cc1ccc(-c2ccc(OCC(=O)Nc3cccnc3)cc2)cc1 | 0 | -20 | 8 | / | 59* | 0
O=C(NCCC1=CCCCC1)c1cc(S(=O)(=O)N2CCOCC2)ccc1Cl | -7 | 6 | 1 | 0 | 36 | 2
COc1ccc2cc(C3CC=C(CO)CN3S(=O)(=O)c3ccccc3[N+](=O)[O-])n(C(=O)OC(C)(C)C)c2c1 (stereo not drawn) | / | / | -1 | / | 65* | /
COc1ccc(NC(=O)C2Cc3c(-c4ccccc4Oc4ccccc4)ccnc3O2)cc1OC (stereo not drawn) | / | 5 | -7 | / | 67* | -4
C=C(C)Cn1c(SCC#N)nc2ccccc2c1=O | -1 | 0 | -2 | 3 | / | 2
C[C@H]1CN([C@@H](C)CO)C(=O)CCCn2cc(nn2)CO[C@H]1CN(C)S(=O)(=O)c1ccc(F)cc1 | / | / | / | / | 27[16.7 µM] | /
COc1ccccc1NC(=O)N(C)C[C@@H]1Oc2ncc(Br)cc2C(=O)N([C@H](C)CO)C[C@H]1C | / | / | / | / | -25[16.7 µM] | /
CN1C(=O)c2cc(NC(=O)c3cc(F)cc(F)c3)ccc2OC[C@H]2O[C@H](CC(=O)O)CC[C@H]21 | / | / | / | / | 7[16.7 µM] | /
Cc1sc2ncnc(N3CCN(S(=O)(=O)c4ccc(Br)cc4)CC3)c2c1C | -1 | -1 | -1 | 4 | 78* | -1
CN(c1ccccc1)S(=O)(=O)c1ccc(NC(=O)c2ccc(-c3ccccc3)cc2)cc1 | 1 | 82* | -2 | 3 | / | -1
CCCCNC(=O)Cn1c(=O)oc2cc(S(=O)(=O)N3CC(C)CC(C)C3)ccc21 (stereo not drawn) | 1 | -19 | 2 | 1 | -8 | 0
Cc1cc(NC(=O)CS(=O)(=O)c2cn(Cc3ccccc3Cl)c3ccccc23)no1 | 3 | 30 | -3 | 2 | 90* | -2
C[C@H](CO)N1C[C@H](C)[C@H](CN(C)C(=O)Nc2cccc3ccccc23)Oc2ccc(N(C)C)cc2CC1=O | / | / | / | / | 11[16.7 µM] | /
CC(C)C[C@H]1CNC(=S)N1C[C@H]1CCCN1C[C@H](Cc1ccc(O)cc1)N1C[C@H](Cc2ccccc2)N(CC2CCCCCC2)C1=S | / | 1 | -5 | / | 94* | /
CCc1ccc(NC(=O)c2cc(C)on2)cc1 | -4 | -105 | -5 | -5 | / | 6
CC1CCCN(C(=O)c2ccc(S(=O)(=O)N3CCC(c4nc5ccccc5s4)CC3)cc2)C1 (stereo not drawn) | -4 | -11 | -8 | 1 | 68* | 1
CCOc1ccc(-c2cc(CCCC(=O)Nc3cccc(OC)c3)no2)cc1 | -4 | -28 | / | 2 | 76* | -11
O=C(Nc1ccccc1)/C(=C/c1ccccc1)NC(=O)c1ccco1 | -2 | 10 | -6 | -1 | 5 | 2
COc1ccc(NC(=O)c2sccc2SCc2cccc(C(F)(F)F)c2)cc1 | -2 | 4 | -9 | 2 | 80* | 0
O=C(C[C@@H]1CC[C@H](NC(=O)c2cccc(F)c2)[C@H](CO)O1)NCc1ccc(Oc2ccccc2)cc1 | / | / | / | / | 62*[16.7 µM] | /
O=C(c1ccccc1)N1N=C(C(F)(F)F)CC1(O)c1ccccc1O (stereo not drawn) | 6 | -34 | -1 | / | 58* | 3
O=C1C(=Cc2ccco2)CCC1=Cc1ccco1 | 3 | 5 | -4 | / | / | 3
COCC(C)NCc1cccc2ccccc12 (stereo not drawn) | -1 | -12 | -6 | 2 | 3 | -1
SMILES | V-ATPase pH | NR2E3 ag-1 | GalR3 antag | NR2E3 ag-2 | HIV Env fusion | FXN GAA850 act
COc1ccc(OC(=O)N(C)C[C@H]2OCc3ccccc3-c3ccccc3C(=O)N([C@@H](C)CO)C[C@H]2C)cc1 | / | / | / | / | 24[16.7 µM] | /
C[C@@H]1CN([C@@H](C)CO)C(=O)c2cc(NS(=O)(=O)c3ccc(Cl)cc3)ccc2O[C@@H](C)CCCCO[C@H]1CN(C)C | / | / | / | / | -12[16.7 µM] | /
O=C(Nc1ccccc1F)N[C@@H]1CC[C@@H](CCNS(=O)(=O)c2ccc(F)cc2)O[C@@H]1CO | / | / | / | / | -8[16.7 µM] | /
CC1CCN(C(=O)c2ncn3c2C(=O)NC[C@@H]3C)CC1 | / | / | -3 | / | 101* | /
CCOC(=O)c1c(NC(=O)CSc2nnc(CNc3ccc(OC)cc3)n2C)sc(C)c1C | 3 | -20 | -4 | 0 | 27* | -1
Cc1cc(S(=O)(=O)ON2C(=O)c3ccccc3C2=O)ccc1F | 11* | -5 | 2 | 1 | -6 | 0
COc1ccc(S(=O)(=O)NNC(=O)Cc2csc(C)n2)cc1[N+](=O)[O-] | 3 | 10 | -3 | -4 | 2 | 1
Cc1cc(NC(=O)C(C)SCC(=O)Nc2ccccc2N2CCCC2)no1 (stereo not drawn) | 1 | 3 | -2 | 4 | 6 | 0
